RORa activator: RORA (human) activation. P35398. CHO-K1 Gal4-RORA LBD luciferase reporter, luminescence; percent increase over mock-subtracted basal signal. activation, % at 10 µM. actives 1.5% (n = 65,000). AID 560;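 active = activation above the mean of all tested compounds plus 3 SD, cut at about 49% in these data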;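 also: 0% = DMSO-treated RORA cells and 100% = added signal equal to DMSO minus mock-transfected cells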
Target sequence (P35398 whole entry, looked up, the tested form may be a part): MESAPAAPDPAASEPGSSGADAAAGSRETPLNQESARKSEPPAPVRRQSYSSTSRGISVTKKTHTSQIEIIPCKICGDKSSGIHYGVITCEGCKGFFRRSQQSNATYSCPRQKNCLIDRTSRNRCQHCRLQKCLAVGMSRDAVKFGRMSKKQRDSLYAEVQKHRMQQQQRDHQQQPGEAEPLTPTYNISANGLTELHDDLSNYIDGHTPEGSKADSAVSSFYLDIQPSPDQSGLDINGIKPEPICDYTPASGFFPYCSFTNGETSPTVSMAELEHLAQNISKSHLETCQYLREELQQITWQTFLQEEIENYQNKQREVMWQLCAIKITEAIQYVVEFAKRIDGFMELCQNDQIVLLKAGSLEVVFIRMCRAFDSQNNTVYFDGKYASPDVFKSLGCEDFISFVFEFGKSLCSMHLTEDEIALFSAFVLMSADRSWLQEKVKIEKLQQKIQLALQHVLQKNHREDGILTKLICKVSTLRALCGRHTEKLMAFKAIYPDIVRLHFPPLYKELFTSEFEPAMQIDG
M1 antagonist: antagonists of rat M1 muscarinic receptor. CHO-M1 cells, Fluo-4 calcium, ACh EC80 antagonist mode; hits give low values. P08482. B-score at 10 µM. actives 3.4% (n = 64,000);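 active = calcium fluorescence response, raw or row-and-column corrected B-score, differing from the plate sample mean either way at a set confidence level, mostly lower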
MT1-MMP txn act: MT1-MMP promoter transcription activation | HT1080 MT1-MMP promoter luciferase reporter, luminescence, overnight; hits give high values | activation factor at 10 µM | actives 0.16% (n = 86,000) | AID 750;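 active = activation factor of at least 2 for MT1-MMP transcription at 10 µM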
SF-1 act: activates the human nuclear receptor SF-1. Q13285. CHO-K1 Gal4-SF-1 LBD luciferase reporter; % increase over DMSO SF-1-specific signal. activation, % at 10 µM. actives 1.9% (n = 65,000);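 active = activation above the mean activation of all tested compounds plus 3 SD, cut at about 50% in these data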
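Test system: CHO-K1 cells with Gal4–hSF-1 LBD chimera plus Gal4-driven luciferase; Input: 4,000 cells/well; Compound: 10 µM only; Times: 20 h compound treatment, 37 °C; Measured by: steady-glow luciferase luminescence, read after 15 min reagent incubation; Measure: percent activation versus DMSO; Control set: DMSO and mock-transfected background; Replicates: one test per compound.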
M1 ag: M1 muscarinic receptor agonism; CHO-M1 cells, Fluo-4 calcium fluorescence, agonist mode; hits give high values; B-score at 10 µM; actives 3% (n = 64,000); AID 626;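 active = fluorescence rise, raw or as B-score row- and column-corrected plate score, outside the 99.7% band of its plate's samples, either direction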
M1 ag confirm: confirmation of rat M1 muscarinic receptor agonists; CHO-M1 cells, Fluo-4 calcium fluorescence, agonist mode; actives lie on both sides; actives 19% (n = 1,700); shares compounds with M1 ag; AID 1488; fluorescence change (max-min) at 10 µM;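 active = fluorescence change differs from the solvent-only DMSO control mean at a set confidence level in both duplicate runs; inconclusive = differs from solvent-only control mean in just one of two runs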;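 also: an EC20 dose of acetylcholine follows compound addition during the same imaging run; raw fluorescence intensity difference in instrument units with no normalization to controls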
M4 ag counter: activates rat M4 receptor in counter-screen for M1 agonists; shares compounds with M1 ag; CHO M4/Gqi5 cells, Fluo-4 calcium fluorescence, agonist mode; actives lie on both sides; fluorescence change (max-min) at 10 µM; actives 9% (n = 1,700); AID 1741;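 active = fluorescence change differing from the plate's solvent-only control wells at 99.7% confidence in both duplicates, whether higher or lower; inconclusive = differs from solvent controls in only one of two duplicates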
An asterisk follows results filed as active. In the library only some 6.3% were active in any assay of this set; here they are far more common.

`O=C(C1CCN(Cc2cc(Cl)ccc2O)CC1)N1CCN(Cc2ccccc2)CC1` gave RORa activator 1, M1 antagonist 0.17, MT1-MMP txn act 1.2, SF-1 act 4, M1 ag 5.6*, M1 ag confirm inconclusive and M4 ag counter -41.
c1ccc(Oc2cccc(OCCCCSc3ncccn3)c2)cc1 was read as MT1-MMP txn act 1.1.
For Cc1ccc(O)c(NC(=O)c2ccco2)c1 the results were RORa activator 10, M1 antagonist 0.7, MT1-MMP txn act 1.4, SF-1 act 3 and M1 ag 1.7.
`NS(=O)(=O)c1ccc(CCNC(=O)Nc2ccc(Cl)c(Cl)c2)cc1` gave MT1-MMP txn act 1.
Screening O=c1c2ccccc2c(C=Nc2ccc(Cl)cn2)c(O)n1-c1cc(Cl)ccc1N1CCOCC1 returned RORa activator -11, M1 antagonist 0.49, MT1-MMP txn act 1.1, SF-1 act -16, M1 ag 15*, M1 ag confirm -10 and M4 ag counter -11.
COc1ccc(OC)c(CCNC(=O)Cn2sc3nc(C)cc(C)c3c2=O)c1 was read as RORa activator -4, M1 antagonist -0.49, MT1-MMP txn act 1.2, SF-1 act -24, M1 ag 8*, M1 ag confirm inconclusive and M4 ag counter -28.
For Cc1cccc(CN2CCCC(C(=O)N3CCc4ccccc4C3)C2)c1 (configuration not stated) the results were MT1-MMP txn act 1.1.
CCOC(=O)Cn1c(=O)oc2cc(S(=O)(=O)Nc3ccc(F)cc3)ccc21 was read as RORa activator 15, M1 antagonist -1.1, MT1-MMP txn act 1, SF-1 act 0, M1 ag 3.8*, M1 ag confirm 37 and M4 ag counter 2.6.
For Cc1ccc(C)c(Cn2c(CN(C)Cc3ccccc3)nc3c2c(=O)n(C)c(=O)n3C)c1 the results were RORa activator 12, M1 antagonist 0.23, MT1-MMP txn act 1.1, SF-1 act -20 and M1 ag 0.21.
Screening O=C(Nc1nc2n(n1)C(c1ccccc1)C=C(c1ccccc1)N2)c1ccco1 (configuration not stated) returned RORa activator -12, M1 antagonist -0.31, MT1-MMP txn act 1.1, SF-1 act -11, M1 ag 19*, M1 ag confirm 44 and M4 ag counter 26.
For CCCC(=O)Nc1nc2c(OC)ccc(OC)c2s1 the results were RORa activator -17, M1 antagonist -0.16, MT1-MMP txn act 1, SF-1 act 0 and M1 ag 0.48.
For Cc1ccccc1C(=O)NC1CCN(Cc2nnnn2C2CCCC2)CC1 the results were MT1-MMP txn act 1.1.
Screening CCOc1cc(-c2ccc(N)c(OCC)c2)ccc1N returned RORa activator -10, M1 antagonist 0.077, MT1-MMP txn act 1.6, SF-1 act -9, M1 ag 36*, M1 ag confirm 249* and M4 ag counter 211*.
Screening Cc1nc2c(C(=O)N3CCCC3)cnn2c(C)c1Cc1c(F)cccc1Cl returned MT1-MMP txn act 1.1.
Screening CS(=O)(=O)N(CC(=O)N1CCCCCC1)c1ccc2c(c1)OCCO2 returned RORa activator -8, M1 antagonist -0.14, MT1-MMP txn act 1.1, SF-1 act -2, M1 ag -2.1*, M1 ag confirm 22 and M4 ag counter -25.
For COc1cccc2cc(-c3nc(-c4cccs4)cs3)c(=O)oc12 the results were RORa activator 55*, M1 antagonist 0.58, MT1-MMP txn act 1.6, SF-1 act 33, M1 ag 14*, M1 ag confirm inconclusive and M4 ag counter inconclusive.

High-throughput results from PubChem.
